# In ChEMBL document CHEMBL5303300, “EUbOPEN Chemogenomics Library - Multiplex” (2023):
# Values joined by “and” are separate entries in the source; they are usually repeats but may differ in a detail not shown here. Equal values may be shown once.
# Test system: Fibroblast
# Experiment: Multiplex assay against human fibroblast
# Assay type: toxicity, cell-based
# Details: number of replicates 2
# Summary of the method: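 Phenotypes for tubulin, mitochondrial mass and membrane permeability are expressed as per cents of healthy-nucleus cells. Cells were stained live at seeding with Hoechst33342, BioTracker Green Microtubule Cytoskeleton Dye, MitoTracker Red and Annexin V Alexa Fluor 680, then imaged after compound addition on a CQ1 microscope at 37°C and 5% CO2. Machine-learning gating in CellPathfinder separated Hoechst high-intensity objects from normal cells, divided normal cells by nuclear state (healthy, pyknosed, fragmented) and divided pyknosed cells into mitotic or apoptotic.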
# [1] = 12 h, 1 µM, compound concentration 1 uM
# [2] = 12 h, 10 µM, compound concentration 10 uM
# [3] = 24 h, 1 µM, compound concentration 1 uM
# [4] = 24 h, 10 µM, compound concentration 10 uM
# [5] = 48 h, 1 µM, compound concentration 1 uM
# [6] = 48 h, 10 µM, compound concentration 10 uM
smiles,measurement,setting,value
CS(=O)(=O)c1ccc(C(=O)Nc2cccc(COc3ccc(Br)cc3CN3CC[C@H](O)C3)c2)cc1.O=CO,Population Fragmented Nuclei (%),[1],13% and 4%
same,Population Healthy Nuclei (%),[1],48% and 65%
same,Population Hoechst High Intensity Objects (%),[1],0%
same,Population Mitotic Cells (%),[1],52%
same,Population Normal (%),[1],100%
same,Population Pyknosed Nuclei (%),[1],37% and 30%
same,Total Cell Count,[1],166 and 138
same,Population Fragmented Nuclei (%),[2],15% and 22%
same,Population Healthy Nuclei (%),[2],55% and 64%
same,Population Hoechst High Intensity Objects (%),[2],0%
same,Population Mitotic Cells (%),[2],51%
same,Population Normal (%),[2],100%
same,Population Pyknosed Nuclei (%),[2],30%
same,Total Cell Count,[2],180 and 311
same,Population Fragmented Nuclei (%),[3],9% and 14%
same,Population Healthy Nuclei (%),[3],54% and 50%
same,Population Hoechst High Intensity Objects (%),[3],0%
same,Population Normal (%),[3],100% and 99%
same,Total Cell Count,[3],142 and 175
same,Population Fragmented Nuclei (%),[4],18% and 28%
same,Population Healthy Nuclei (%),[4],57% and 60%
same,Population Hoechst High Intensity Objects (%),[4],0%
same,Population Mitotic Cells (%),[4],29% and 31%
same,Population Normal (%),[4],99%
same,Population Pyknosed Nuclei (%),[4],10%
same,Total Cell Count,[4],214 and 336
same,Population Fragmented Nuclei (%),[5],14% and 21%
same,Population Healthy Nuclei (%),[5],55% and 59%
same,Population Hoechst High Intensity Objects (%),[5],0% and 1%
same,Population Mitotic Cells (%),[5],36% and 22%
same,Population Normal (%),[5],100% and 98%
same,Population Pyknosed Nuclei (%),[5],29% and 19%
same,Total Cell Count,[5],147 and 164
same,Population Fragmented Nuclei (%),[6],28% and 31%
same,Population Healthy Nuclei (%),[6],62% and 61%
same,Population Hoechst High Intensity Objects (%),[6],0%
same,Population Mitotic Cells (%),[6],4% and 13%
same,Population Normal (%),[6],100% and 99%
same,Population Pyknosed Nuclei (%),[6],9%
same,Total Cell Count,[6],253 and 402
Cc1onc(-c2ccccc2Cl)c1C(=O)N(C)c1ccc(Cl)cc1,Population Apoptotic (%),[1],35%
same,Population Fragmented Nuclei (%),[1],11% and 12%
same,Population Healthy Nuclei (%),[1],66% and 69%
same,Population Hoechst High Intensity Objects (%),[1],0%
same,Population Membrane Permeable-Phenotype (%),[1],6% and 8%
same,Population Mitochondria Different-Phenotype (%),[1],0%
same,Population Mitotic Cells (%),[1],64%
same,Population Normal (%),[1],100%
same,Population Pyknosed Nuclei (%),[1],22% and 18%
same,Population Tubulin-Different-Phenotype (%),[1],16% and 12%
same,Total Cell Count,[1],167 and 197
same,Population Apoptotic (%),[2],36% and 47%
same,Population Fragmented Nuclei (%),[2],8%
same,Population Healthy Nuclei (%),[2],67% and 72%
same,Population Hoechst High Intensity Objects (%),[2],0%
same,Population Membrane Permeable-Phenotype (%),[2],8% and 11%
same,Population Mitochondria Different-Phenotype (%),[2],2%
same,Population Mitotic Cells (%),[2],63% and 52%
same,Population Normal (%),[2],100%
same,Population Pyknosed Nuclei (%),[2],24% and 18%
same,Population Tubulin-Different-Phenotype (%),[2],18% and 15%
same,Total Cell Count,[2],185 and 192
same,Population Apoptotic (%),[3],44% and 31%
same,Population Fragmented Nuclei (%),[3],8% and 13%
same,Population Healthy Nuclei (%),[3],66% and 64%
same,Population Hoechst High Intensity Objects (%),[3],0%
same,Population Membrane Permeable-Phenotype (%),[3],7% and 6%
same,Population Mitochondria Different-Phenotype (%),[3],0%
same,Population Mitotic Cells (%),[3],55% and 68%
same,Population Normal (%),[3],100%
same,Population Pyknosed Nuclei (%),[3],24% and 22%
same,Population Tubulin-Different-Phenotype (%),[3],13% and 9%
same,Total Cell Count,[3],157 and 204
same,Population Apoptotic (%),[4],56% and 57%
same,Population Fragmented Nuclei (%),[4],5% and 8%
same,Population Healthy Nuclei (%),[4],72% and 74%
same,Population Hoechst High Intensity Objects (%),[4],0%
same,Population Membrane Permeable-Phenotype (%),[4],5% and 8%
same,Population Mitochondria Different-Phenotype (%),[4],4% and 0%
same,Population Mitotic Cells (%),[4],43% and 42%
same,Population Normal (%),[4],100% and 99%
same,Population Pyknosed Nuclei (%),[4],22% and 17%
same,Population Tubulin-Different-Phenotype (%),[4],15% and 11%
same,Total Cell Count,[4],166 and 203
same,Population Apoptotic (%),[5],42% and 56%
same,Population Fragmented Nuclei (%),[5],8% and 14%
same,Population Healthy Nuclei (%),[5],72% and 68%
same,Population Hoechst High Intensity Objects (%),[5],0%
same,Population Membrane Permeable-Phenotype (%),[5],2% and 3%
same,Population Mitochondria Different-Phenotype (%),[5],0%
same,Population Mitotic Cells (%),[5],57% and 43%
same,Population Normal (%),[5],100%
same,Population Pyknosed Nuclei (%),[5],18% and 17%
same,Population Tubulin-Different-Phenotype (%),[5],9% and 4%
same,Total Cell Count,[5],148 and 214
same,Population Apoptotic (%),[6],65% and 54%
same,Population Healthy Nuclei (%),[6],77% and 74%
same,Population Hoechst High Intensity Objects (%),[6],0%
same,Population Membrane Permeable-Phenotype (%),[6],7% and 4%
same,Population Mitochondria Different-Phenotype (%),[6],1% and 0%
same,Population Mitotic Cells (%),[6],34% and 45%
same,Population Normal (%),[6],100%
same,Population Pyknosed Nuclei (%),[6],18% and 9%
same,Population Tubulin-Different-Phenotype (%),[6],11% and 8%
same,Total Cell Count,[6],157 and 221
